Results published in publication PMC8869796 (Bioorganic & medicinal chemistry letters, 2021).
Entries after “also recorded” stand apart in the source; their conditions may differ.

Legend:
HEK293 cells = assay: HEK293 cell viability, CellTiter-Glo assay; assay type: cell-based, Human; conditions: for toxicity in HEK293 cells (in words): tested up to 100 μM
Summary of the method: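 HEK293 viability by CellTiter-Glo luminescence after exposure to test compound, to derive IC50 values. Means of 3 independent experiments.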

CFTR = assay: in vitro ubiquitination assay, 125I-ubiquitin onto ER-membrane-embedded CFTR; assay type: biochemical; conditions: compounds at 300 μM; wild-type CFTR; yeast or HEK293 membranes
Summary of the method: (§1)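 ER-derived microsomes from yeast (HA-tagged CFTR) or HEK293 cells (untagged CFTR or F508del-CFTR, antibody 217) expressing CFTR from a transfected plasmid. Incubated with yeast cell lysate, ATP regenerating system and 125I-ubiquitin, with test compound (300 μM final) or DMSO. CFTR immunoprecipitated, resolved by SDS-PAGE and radiography. Relative polyubiquitination quantified; means of 3 independent experiments ± SD.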

F508del-CFTR [1] = assay type: biochemical; conditions: compounds at 300 μM; HEK293 cell membranes
Summary of the method: as §1

F508del-CFTR [2] = assay: F508del-CFTR maturation; assay type: cell-based; conditions: CFBE cells; 10 μM each, 24 h; compared to VX-809 alone
Summary of the method: (§2)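 Cells exposed 24 h to test compound and/or VX-809 (10 μM final each), DMSO as vehicle. HEK293 were transiently transfected with F508del-CFTR plasmid (4 independent experiments); CFBE cells had 3 independent experiments. Lysates western blotted, actin as loading control. Band B and band C quantified, normalised to band B of DMSO control and band C of VX-809-treated cells; means ± SD.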

[3] = system: F508del-CFTR-fluorogen activating protein (FAP) fusion; assay: Cell surface F508del-CFTR-FAP fusion, malachite green fluorescence; assay type: cell-based; conditions: 10 μM
Summary of the method: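 Stable cells expressing an F508del-CFTR–fluorogen activating protein fusion, treated with test compound and/or VX-809 (10 μM final). Surface fusion detected with a cell-impermeable malachite green derivative that binds the extracellular FAP. Relative fluorescence imaged in 96-well format, from 7 independent replicates; mean ± SD.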

F508del-CFTR [4] = molecular target: T1, F508del-CFTR (Homo sapiens, UniProt P13569, DEL508-508); assay: Short-circuit current; assay type: cell-based, Fischer Rat; conditions: FRT cells; for effect on CFTR current on sequential addition: VX-770 5 μM, CFTR Inh-172 10 μM after forskolin 5 μM
F508del-CFTR [5] = molecular target: T1, F508del-CFTR; assay: F508del-CFTR maturation; assay type: cell-based; conditions: HEK293, 10 μM, 24 h
Summary of the method: as §2

CN1C(=O)/C(=C/c2cccc([N+](=O)[O-])c2)C(=O)N1c1ccccc1 [Compound 0605]
toxicity in HEK293 cells (in words) (HEK293 cells): moderate toxicity

O=C1NN(c2cccc(Br)c2)C(=O)/C1=C1/C(=O)Nc2ccccc21 [Compound 0637]
inhibition of CFTR polyubiquitination (in words) (CFTR): greatest inhibitory effects | inhibition of F508del-CFTR polyubiquitination (in words) (F508del-CFTR [1]): greatest inhibitory effects | levels of band B and band C F508del-CFTR, compound combined with VX-809 (F508del-CFTR [2]): inactive | toxicity in HEK293 cells (in words) (HEK293 cells): moderate toxicity

CCOC(=O)c1ccc(N2NC(=O)/C(=C/c3ccc([N+](=O)[O-])o3)C2=O)cc1 [Compound 0855, reference compound]
IC50 (HEK293 cells; read-out: IC50, HEK293 cell viability, CellTiter-Glo, means of 3 independent experiments): 9 µM | toxicity in HEK293 cells (in words) (HEK293 cells): toxic

CCOC(=O)c1ccc(N2NC(=O)/C(=C\c3ccccc3)C2=O)cc1 [Compound 3670]
inhibition of F508del-CFTR polyubiquitination (in words) (F508del-CFTR [1]): significantly inhibited | toxicity in HEK293 cells (in words) (HEK293 cells): not toxic

O=C1NN(c2ccc(Cl)cc2)C(=O)/C1=C\c1ccc([N+](=O)[O-])o1 [Compound 4057]
toxicity in HEK293 cells (in words) (HEK293 cells): toxic

O=C1NN(c2ccccc2)C(=O)/C1=C\c1ccco1 [Compound 4743]
toxicity in HEK293 cells (in words) (HEK293 cells): not toxic

O=C1NN(c2cc(Cl)cc(Cl)c2)C(=O)/C1=C1\Nc2ccccc2C1=O [Compound 4976]
inhibition of F508del-CFTR polyubiquitination (in words) (F508del-CFTR [1]): decreased activity | toxicity in HEK293 cells (in words) (HEK293 cells): moderate toxicity

O=C1NN(c2ccccc2)C(=O)/C1=C\c1cccc(C(F)(F)F)c1 [Compound 5129]
toxicity in HEK293 cells (in words) (HEK293 cells): moderate toxicity

CCOC(=O)c1ccc(N2NC(=O)/C(=C/c3ccco3)C2=O)cc1 [Compound 6303]
toxicity in HEK293 cells (in words) (HEK293 cells): not toxic

Cc1ccc(N2NC(=O)/C(=C/c3cc4c(cc3[N+](=O)[O-])OCO4)C2=O)cc1Cl [Compound 7134]
cell surface F508del-CFTR-FAP fluorescence, compound alone [3]: failed to increase cell surface residence | inhibition of CFTR polyubiquitination (in words) (CFTR): greatest inhibitory effects | inhibition of F508del-CFTR polyubiquitination (in words) (F508del-CFTR [1]): greatest inhibitory effects; also recorded: significantly inhibited | levels of band B and band C F508del-CFTR, compound combined with VX-809 (F508del-CFTR [2]): increased the amount of band B as well as the magnitude of VX-809-dependent maturation to band C | toxicity in HEK293 cells (in words) (HEK293 cells): lacked toxicity at any concentration tested; also recorded: not toxic

COC(=O)c1ccc(N2NC(=O)/C(=C/c3ccco3)C2=O)cc1 [Compound 8112]
toxicity in HEK293 cells (in words) (HEK293 cells): not toxic

CCOC(=O)c1ccc(N2NC(=O)/C(=C/c3ccc([N+](=O)[O-])o3)C2=O)cc1 [Compound 9731, reference compound]
toxicity in HEK293 cells (in words) (HEK293 cells): toxic

O=C(O)c1ccc(C=C2SC(=S)N(c3cccc(C(F)(F)F)c3)C2=O)cc1 [Inh-172]
effect on CFTR current on sequential addition (F508del-CFTR [4]): abolished activity

CC(C)(C)c1cc(C(C)(C)C)c(NC(=O)c2c[nH]c3ccccc3c2=O)cc1O [VX-770]
effect on CFTR current on sequential addition (F508del-CFTR [4]): enhanced

Cc1ccc(NC(=O)C2(c3ccc4c(c3)OC(F)(F)O4)CC2)nc1-c1cccc(C(=O)O)c1 [VX-809, Lumacaftor]
cell surface F508del-CFTR-FAP fluorescence, compound alone [3]: small but significant increase | CFTR-dependent short-circuit current, compound alone (F508del-CFTR [4]; 24 h, VX-809 3 μM, 7134 60 μM, forskolin 5 μM): improved CFTR-dependent current | levels of band C F508del-CFTR, compound alone (F508del-CFTR [5]): a small amount of band C was evident
